Data: PMC8978659 (RSC Advances, 2021)

Tested on: RAW264.7 cells
Assay: Cytotoxicity test, CCK-8
Assay type: cell-based
Settings: 10 μM, 48 h, CCK-8, OD 450 nm, duplicate independent experiments
In short: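 RAW264.7 cells seeded at 1 × 10^5 per mL and exposed for 48 h to test compound at 0, 1.25, 2.5, 5 and 10 μM. CCK-8 reagent added, then 4 h at 37 °C protected from light. Absorbance read at 450 nm. Survival rate = OD of treated / OD of blank control; cytotoxic effect = 1 − survival rate.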

SMILES: NCC1CC(=S)N2CC3CCCN4CCCC(C34)C2C1 (stereo not shown) [M19, 13-Aminomethyl-15-thiomatrine]
- cell viability inhibition: about 20%
